Measurements: publication PMC10582678 (Clinical and Translational Science, 2023)
Entries after “also recorded” stand apart in the source; their conditions may differ.

Key:
[1] = Safety, adverse events, multiple ascending doses; assay type: in vivo, human; details: for AEs / Abdominal discomfort / Constipation / Decreased leukocyte count / Decreased lymphocyte count / Decreased neutrophil count / Dermatitis allergic / Dyspepsia / Increased ALT / Increased AST / Increased blood bilirubin / Increased blood creatinine / Lethargy / Mouth ulceration / Oropharyngeal pain / Sinus arrythmia / Upper respiratory tract infection / Increased blood cholesterol / Treatment discontinuation due to AEs / Increased blood triglycerides: n (%)
In short: (§1)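 Safety was monitored by vital signs, clinical laboratory tests, physical examination, 12-lead ECG, AEs and SAEs. AEs were coded with MedDRA 23.1 and graded by CTCAE 5.0. Subjects were discharged 6 days after the last dose, with a follow-up visit 8–14 days after the last dose. The safety set comprised randomized subjects who received active drug or placebo and had post-dose safety data.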

[2] = tested on: EGFR, ITK, Lck, SRC, LYN, and JAK3; assay: Selectivity for BTK over other kinases; assay type: biochemical; details: stated in introduction
BTK = BTK (Homo sapiens, UniProt Q06187); assay: BTK receptor occupancy in peripheral blood monocytes; assay type: in vivo
Sequence of BTK (Q06187 whole entry): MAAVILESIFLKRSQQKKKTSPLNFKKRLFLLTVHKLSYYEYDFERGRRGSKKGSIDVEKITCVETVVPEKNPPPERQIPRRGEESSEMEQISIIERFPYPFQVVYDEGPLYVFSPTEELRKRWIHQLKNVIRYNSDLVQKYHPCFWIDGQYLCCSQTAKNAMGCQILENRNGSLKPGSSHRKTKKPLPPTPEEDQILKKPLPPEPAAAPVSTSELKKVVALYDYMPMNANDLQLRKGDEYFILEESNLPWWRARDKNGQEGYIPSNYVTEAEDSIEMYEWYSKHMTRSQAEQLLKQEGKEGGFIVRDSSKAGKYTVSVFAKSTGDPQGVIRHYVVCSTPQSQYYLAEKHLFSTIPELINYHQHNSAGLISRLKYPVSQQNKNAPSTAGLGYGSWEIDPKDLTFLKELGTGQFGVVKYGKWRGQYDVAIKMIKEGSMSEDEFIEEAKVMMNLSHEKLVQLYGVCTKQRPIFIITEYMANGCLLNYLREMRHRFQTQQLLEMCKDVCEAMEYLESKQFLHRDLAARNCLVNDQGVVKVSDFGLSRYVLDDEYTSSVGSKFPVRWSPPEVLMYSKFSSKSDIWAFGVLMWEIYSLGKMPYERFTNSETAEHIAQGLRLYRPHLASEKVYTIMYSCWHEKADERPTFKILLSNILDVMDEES
In short: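 Peripheral blood was sampled from healthy adult Chinese subjects given oral test compound or placebo. In the multiple-dose part, samples were taken at 0, 12, 24 and 168 h after the first dose (day 1) and at 0 and 12 h after the last dose (day 10). In the food-effect part, samples were taken at 0, 12, 24 and 120 h postdose. BTK occupancy was measured by validated ELISA (sensitivity 1.784 ng/mL). Negative placebo values were set to 0.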

[3] = Preclinical safety in beagles; assay type: in vivo; details: stated in introduction
[4] = Safety, adverse events, whole study; assay type: in vivo, human
In short: as §1

[5] = Plasma pharmacokinetics, food effect; assay type: in vivo, human; details: 600 mg; for half-life / Tmax: human, plasma, oral; for half-life: T1/2, 600 mg, mean ± SD; for Tmax: median (min, max)
In short: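 This was a randomized, open-label, two-period crossover in 12 healthy subjects. Each received one oral 600 mg dose fasted then fed, or the reverse, with a 7-day washout. Drug was quantified by validated HPLC-tandem accurate mass spectrometry (calibration 5.00–5000 ng/mL). Parameters came from noncompartmental analysis.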

[6] = 18 subjects, MAD 200 to 600 mg for 10 days
[7] = among 57 subjects who received SN1011

## N#CN1C[C@H](n2nc(-c3ccc(Oc4ccc(Cl)cn4)cc3)c(C(N)=O)c2N)CCC12CC2 [SN1011, 5-amino-3-(4-((5-chloro-2-pyridinyl)oxy)phenyl)-1-((6R)-4-cyano-4-azaspiro[2.5]octan-6-yl)-1H-pyrazole-4-carboxamide]
[1]; [6]
  blood triglycerides increased: 33.3%
  leucocyte count decreased: 22.2%
  neutrophil count decreased: 27.8%
  number of AEs: 34
  subjects who experienced AEs: 66.7%
[1]; 18 subjects, MAD 200 to 600 mg, all grade 1 or 2
  subjects with at least a treatment-related AE (TRAE): 61.1%
[1]; MAD 200 mg QD, any grade
  AEs: 3 (50.0)
  Abdominal discomfort: 0
  Constipation: 0
  Decreased leukocyte count: 1 (16.7)
  Decreased lymphocyte count: 0
  Decreased neutrophil count: 1 (16.7)
  Dermatitis allergic: 0
  Dyspepsia: 0
  Increased ALT: 1 (16.7)
  Increased AST: 1 (16.7)
  Increased blood bilirubin: 1 (16.7)
  Increased blood creatinine: 0
  Lethargy: 0
  Mouth ulceration: 0
  Oropharyngeal pain: 0
  Sinus arrythmia: 0
  Upper respiratory tract infection: 0
[1]; MAD 200 mg QD
  Increased blood cholesterol: 0
  Treatment discontinuation due to AEs: 0
[1]; MAD 400 mg QD, any grade
  AEs: 4 (66.7)
  Abdominal discomfort: 0
  Constipation: 0
  Decreased leukocyte count: 1 (16.7)
  Decreased lymphocyte count: 0
  Decreased neutrophil count: 2 (33.3)
  Dermatitis allergic: 0
  Dyspepsia: 0
  Increased ALT: 0
  Increased AST: 0
  Increased blood bilirubin: 0
  Increased blood creatinine: 2 (33.3)
  Increased blood triglycerides: 2 (33.3)
  Lethargy: 0
  Mouth ulceration: 0
  Sinus arrythmia: 1 (16.7)
  Upper respiratory tract infection: 1 (16.7)
[1]; MAD 400 mg QD
  Increased blood cholesterol: 0
  Treatment discontinuation due to AEs: 0
[1]; MAD 600 mg QD, any grade
  AEs: 5 (83.3)
  Abdominal discomfort: 1 (16.7)
  Constipation: 1 (16.7)
  Decreased leukocyte count: 2 (33.3)
  Decreased lymphocyte count: 1 (16.7)
  Decreased neutrophil count: 2 (33.3)
  Dermatitis allergic: 2 (33.3)
  Dyspepsia: 1 (16.7)
  Increased ALT: 1 (16.7)
  Increased AST: 1 (16.7)
  Increased blood bilirubin: 1 (16.7)
  Increased blood creatinine: 0
  Increased blood triglycerides: 2 (33.3)
  Lethargy: 1 (16.7)
  Mouth ulceration: 1 (16.7)
  Oropharyngeal pain: 1 (16.7)
  Sinus arrythmia: 0
[1]; MAD 600 mg QD
  Increased blood cholesterol: 0
  Treatment discontinuation due to AEs: 0
[1]; MAD All SN1011, N = 18
  AEs: 12 (66.7)
  Abdominal discomfort: 1 (5.6)
  Constipation: 1 (5.6)
  Decreased leukocyte count: 4 (22.2)
  Decreased lymphocyte count: 1 (5.6)
  Decreased neutrophil count: 5 (27.8)
  Dermatitis allergic: 2 (11.1)
  Dyspepsia: 1 (5.6)
  Increased ALT: 2 (11.1)
  Increased AST: 2 (11.1)
  Increased blood bilirubin: 2 (11.1)
  Increased blood cholesterol: 0
  Increased blood creatinine: 2 (11.1)
  Increased blood triglycerides: 6 (33.3)
  Lethargy: 1 (5.6)
  Mouth ulceration: 1 (5.6)
  Oropharyngeal pain: 1 (5.6)
  Sinus arrythmia: 1 (5.6)
  Treatment discontinuation due to AEs: 0
  Upper respiratory tract infection: 1 (5.6)
[2]
  selectivity for BTK over other kinases: 700 fold
BTK; MAD groups, 10 days of continuous q.d. administration of 400 and 600 mg
  BTK receptor occupancy: above 80%
BTK; over 24 h after single administration of 600 mg, fasted and fed states
  BTK receptor occupancy: above 83%
[3]
  safety profile: acceptable safety profile
[4]; all parts of the study
  serious adverse events: No serious adverse events; also recorded: no SAEs were reported
[4]; [7]
  subjects who experienced AEs: 28
  total number of AEs: 55
[5]; fed state to fasted state
  AUC0-inf, Geometric Mean Ratio: 93.76%
  AUC0-t, Geometric Mean Ratio: 92.79%
  Cmax, Geometric Mean Ratio: 97.08%
[5]; Fasted
  half-life: 1460 ± 522 min
  Tmax: 4 h
[5]; Fed
  half-life: 1600 ± 798 min
  Tmax: 6 h
